Data published in ChEMBL document CHEMBL3102831 (Bioorg Med Chem Lett, 2014).
Active and inactive are the calls of the source. The calls are words filed in the database; no cut-off is given here.

Tests used:
[1] = system: HUVEC; experiment: Cytotoxicity against human HUVEC after 48 hrs by MTT assay; format: cell-based
[2] = system: HCT-116; experiment: Cytotoxicity against human HCT116 cells after 48 hrs by MTT assay; format: functional, cell-based; details: HCT-116, 48 h
[3] = Cytotoxicity against human SPCA2 cells after 48 hrs by MTT assay; format: functional, cell-based; details: SPCA2, 48 h
[4] = system: HeLa; experiment: Cytotoxicity against human HeLa cells after 48 hrs by MTT assay; format: functional, cell-based
[5] = system: CNE; experiment: Cytotoxicity against human CNE cells after 48 hrs by MTT assay; format: functional, cell-based
[6] = system: HepG2; experiment: Cytotoxicity against human HepG2 cells after 48 hrs by MTT assay; format: functional, cell-based; details: HepG2, 48 h
[7] = system: HCT-116; experiment: Cell cycle arrest in human HCT116 cells assessed as accumulation at S phase after 48 hrs using propidium iodide staining by FACS analysis (reference value: 23.29%); format: functional
Method in brief: (§1)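 HCT116 cells exposed 48 h to compound at 3 and 5 µM, with untreated cells as control. Cells were stained with propidium iodide, and DNA content was measured by flow cytometry. Read-out is the percentage of cells in G1, S and G2 phases.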

[8] = system: HCT-116; experiment: Induction of apoptosis in human HCT116 cells assessed as change in mitochondrial membrane potential after 24 hrs by JC-1 staining; format: functional, cell-based
Method in brief: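 HCT116 cells treated 24 h at 3 and 5 µM, with untreated cells as 24 h control. Cells were stained with JC-1 and viewed by fluorescence microscopy. Monomer was excited at 514 nm with emission 515–545 nm (green); J-aggregates were excited at 585 nm with emission 570–600 nm (red). Potential loss is read as a red-to-green shift.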

[9] = system: HCT-116; experiment: Cell cycle arrest in human HCT116 cells assessed as accumulation at G1 phase after 48 hrs using propidium iodide staining by FACS analysis (reference value: 39.08%); format: functional; method in brief: as §1

Structure (SMILES) | IC50 [1] [µM] | IC50 [2] [µM] | IC50 [3] [µM] | IC50 [4] [µM] | IC50 [5] [µM] | IC50 [6] [µM] | Activity [7] [%] | Activity [8] | Activity [9] [%]
CCOP(=O)(OCC)C(NC(=O)c1cc(O)c2c(c1)C(=O)c1cccc(O)c1C2=O)c1ccc(Br)cc1 (stereo not drawn) | > 100 | 65.5 | 88.2 | 98.2 | 42.5 | 94.2 | – | – | –
CCOP(=O)(OCC)C(NC(=O)c1cc(O)c2c(c1)C(=O)c1cccc(O)c1C2=O)c1ccc2ccccc2c1 (stereo not drawn) | > 100 | > 100 | > 100 | > 100 | > 100 | > 100 | – | – | –
CCOP(=O)(OCC)C(NC(=O)c1cc(O)c2c(c1)C(=O)c1cccc(O)c1C2=O)c1ccccc1Cl (stereo not drawn) | > 100 | 48.2 | 28.3 | 35.2 | 68 | 39.2 | – | – | –
CCOP(=O)(OCC)C(NC(=O)c1cc(O)c2c(c1)C(=O)c1cccc(O)c1C2=O)c1cccc(Cl)c1 (stereo not drawn) | > 100 | 22.4 | 77 | 73.2 | 45.6 | 72 | – | – | –
O=c1[nH]cc(F)c(=O)[nH]1 [FLUOROURACIL] | 56 | 5.78 | 42.2 | 35.3 | 40.2 | 30 | 28 | Active | 65.6
CCOP(=O)(OCC)C(NC(=O)c1cc(O)c2c(c1)C(=O)c1cccc(O)c1C2=O)c1ccccc1OC (stereo not drawn) | > 100 | 8.37 | 15 | 25.6 | 28.6 | 30 | – | – | –
CCOP(=O)(OCC)C(NC(=O)c1cc(O)c2c(c1)C(=O)c1cccc(O)c1C2=O)c1cccc(C)c1 (stereo not drawn) | > 100 | 45.4 | 67.7 | 73.3 | 74.2 | 62.2 | – | – | –
CCOP(=O)(OCC)C(NC(=O)c1cc(O)c2c(c1)C(=O)c1cccc(O)c1C2=O)c1cccc(Br)c1 (stereo not drawn) | > 100 | 40.2 | 75.4 | 78.2 | 40.1 | 62.4 | – | – | –
CCOP(=O)(OCC)C(NC(=O)c1cc(O)c2c(c1)C(=O)c1cccc(O)c1C2=O)c1ccccc1F (stereo not drawn) | > 100 | 36.6 | 79.9 | 94.2 | 67.6 | 71.2 | – | – | –
CCOP(=O)(OCC)C(NC(=O)c1cc(O)c2c(c1)C(=O)c1cccc(O)c1C2=O)c1ccc(Cl)cc1 (stereo not drawn) | > 100 | 61.2 | 89.5 | 87.5 | 55.8 | 87.3 | – | – | –
